The values that follow come from ChEMBL document CHEMBL1138476 (J Med Chem, 2009).

The nature of data set [1]: Lipophilicity log P of the compound. The settings on record: octanol/water. In kind it is physicochemical.
Data set [2] has as its system Rattus norvegicus. Put plainly: Anxiolytic activity in rat assessed as increase in time spent on open arm at 18 mg/kg, po by elevated plus-maze test. In kind it is functional, organism-based. Set-up: dose 18 mg/kg. An outline of the steps: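 Rat elevated plus maze: percent of test time spent in the open arms. Oral dosing in 0.25% Methocel 60 min before testing; n = 12 per dose, mean ± SEM. Analysed by ANOVA followed by Fisher's LSD comparisons against vehicle.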

Data set [3] concerns Rattus norvegicus. Put plainly: Anxiolytic activity in rat assessed as decrease in latency to exit dark chamber at 10 mg/kg, po by defensive withdrawal test relative to untreated control. It counts as functional. Set-up: scale not given: the % may be the effect or the level left. Put shortly: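 Rat defensive withdrawal: latency to leave the dark chamber and explore the open field, maximum 900 s. Dosed orally in 0.25% Methocel 60 min before testing; n = 8 per dose, mean ± SEM. Analysed by Kruskal–Wallis followed by Mann–Whitney U against vehicle.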

Data set [4] in a line: Aqueous solubility at pH 7.4. The settings on record: aqueous medium. In kind it is physicochemical. An outline of the steps:
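Solubility measured in water at pH 7.4.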

A short description of data set [5]: Aqueous solubility at pH 7. It counts as physicochemical. The settings on record: aqueous medium.
Data set [6] in a line: Solubility in dilute HCl at pH 2.3. It counts as physicochemical.
Data set [7] addresses T1, Corticotropin-releasing factor receptor 1 (Rattus norvegicus, UniProt P35353).
T1 sequence (P35353 whole entry): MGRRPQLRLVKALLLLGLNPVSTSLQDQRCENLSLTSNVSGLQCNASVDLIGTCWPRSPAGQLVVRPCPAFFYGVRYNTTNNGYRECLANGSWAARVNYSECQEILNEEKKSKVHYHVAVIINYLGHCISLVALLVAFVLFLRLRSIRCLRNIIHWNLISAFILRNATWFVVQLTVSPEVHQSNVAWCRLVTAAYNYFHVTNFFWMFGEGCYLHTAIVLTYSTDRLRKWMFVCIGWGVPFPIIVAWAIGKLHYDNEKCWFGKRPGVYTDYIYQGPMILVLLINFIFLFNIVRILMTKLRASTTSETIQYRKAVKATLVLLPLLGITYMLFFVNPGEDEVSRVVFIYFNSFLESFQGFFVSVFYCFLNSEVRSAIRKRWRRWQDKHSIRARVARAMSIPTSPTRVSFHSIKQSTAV
As to the kind of experiment: Displacement of [125I]Tyro-rat/human CRF from CRF1 receptor in rat cortical membrane by gamma counting. In kind it is cell membranes. Put shortly: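 Binding to CRF receptors in rat cortical homogenate.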
On the technique in general: Loss of bound radioactivity is the signal in a displacement assay; it reports binding, not function.

The nature of data set [8]: AUC in Beagle dog at 1 mg/kg, po by cassette dosing. It counts as ADME, organism-based, Canis lupus familiaris. The arrangement: dose 1 mg/kg, route oral. The settings on record: plasma.
Data set [9] can be described thus: Cmax in Beagle dog at 1 mg/kg, po by cassette dosing. In kind it is ADME, organism-based, Canis lupus familiaris. The arrangement: dose 1 mg/kg, route oral. The settings on record: in vivo.
Data set [10] is described as follows: Half life in Beagle dog at 1 mg/kg, po by cassette dosing. It counts as ADME, organism-based, Canis lupus familiaris. The arrangement: dose 1 mg/kg, route oral. The settings on record: in vivo.
The nature of data set [11]: Elimination half life in chimpanzee at 1 mg/kg, po. In kind it is ADME, organism-based, Pan troglodytes. The arrangement: dose 1 mg/kg, route oral. The settings on record: in vivo, read-out: beta t1/2 (converted). An outline of the steps: (§1)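 Two alert chimpanzees were given 1 mg/kg po as a 1 mg/mL suspension in 50:50 (v/v) 0.5% methylcellulose and Tang orange juice containing 1% Tween-80. EDTA blood was taken predose and at 2–96 h. Bioavailability was calculated against a 0.5 mg/kg iv dose given to one animal.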

Data set [12] is described as follows: Oral bioavailability in rat at 5 mg/kg. It counts as ADME, organism-based. The settings on record: in vivo. Put shortly:
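Rats (n = 3) were dosed at 1 mg/kg iv in 10% DMAC, 70% propylene glycol and deionized water, and at 5 mg/kg po in 0.5% methylcellulose.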

Data set [13] is described as follows: Tmax in rat at 5 mg/kg, po. It counts as ADME, organism-based. Set-up: dose 5 mg/kg, route oral. The settings on record: in vivo. Put shortly: (§2)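 Rats (n = 3) dosed iv at 1 mg/kg in 10% DMAC, 70% propylene glycol and deionized water, and orally at 5 mg/kg in 0.5% methylcellulose.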
Data set [14] can be described thus: Volume of distribution at steady state in chimpanzee at 0.5 mg/kg, iv. In kind it is ADME, organism-based, Pan troglodytes. The arrangement: dose 0.5 mg/kg, route intravenous. The settings on record: in vivo, read-out: Vdss. An outline of the steps: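 Single chimpanzee given 0.5 mg/kg iv over 10 min (0.2 mL/kg) in 10% DMAC, 70% propylene glycol and deionized water. EDTA blood taken predose, at 6, 15 and 30 min, and at 2 to 96 h.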

Data set [15] is described as follows: AUC (0 to infinity) in chimpanzee at 0.5 mg/kg, iv. Set-up: time infinity, dose 0.5 mg/kg, route intravenous. It counts as ADME, organism-based, Pan troglodytes. The settings on record: plasma. An outline of the steps: (§3)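 Chimpanzee PK. Oral: 1 mg/kg in two alert animals, given as a 1 mg/mL suspension in 50–50 (v/v) 0.5% methylcellulose/Tang orange juice with 1% Tween-80. IV: 0.5 mg/kg in one animal in 10% DMAC, 70% propylene glycol and deionized water, infused over 10 min (0.2 mL/kg). EDTA blood was taken predose and at 2–96 h; iv sampling added 6, 15 and 30 min.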

Data set [16] can be described thus: AUC (0 to infinity) in chimpanzee at 1 mg/kg, po. In kind it is ADME, organism-based, Pan troglodytes. Set-up: time infinity, dose 1 mg/kg, route oral. The settings on record: plasma. An outline of the steps:
as §3

Data set [17] deals with T1, Corticotropin-releasing factor receptor 1. Put plainly: Agonist activity at CRF1 receptor in rat pituitary cells.
A short description of data set [18]: Clearance in chimpanzee at 0.5 mg/kg, iv. The settings on record: in vivo. In kind it is ADME, organism-based, Pan troglodytes. The arrangement: dose 0.5 mg/kg, route intravenous. Put shortly:
as §3

Data set [19] can be described thus: Cmax in rat at 5 mg/kg, po. It counts as ADME, organism-based. Set-up: dose 5 mg/kg, route oral. The settings on record: in vivo. Put shortly: (§4)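 Rats (n = 3) received 1 mg/kg iv in 10% DMAC, 70% propylene glycol and deionized water, or 5 mg/kg orally in 0.5% methylcellulose.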
A short description of data set [20]: Elimination half life in chimpanzee at 0.5 mg/kg, iv. It counts as ADME, organism-based, Pan troglodytes. Set-up: dose 0.5 mg/kg, route intravenous. The settings on record: in vivo, read-out: beta t1/2 (converted). Put shortly: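 One chimpanzee received 0.5 mg/kg iv over 10 min (0.2 mL/kg) in 10% DMAC, 70% propylene glycol and deionized water. Blood was drawn into EDTA predose and at 6, 15, 30 min and 2, 4, 6, 9, 12, 24, 36, 48, 72 and 96 h.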

A short description of data set [21]: Volume of distribution at steady state in rat at 1 mg/kg, iv and 5 mg/kg, po. In kind it is ADME, organism-based. The settings on record: in vivo, read-out: Vdss. An outline of the steps: as §2
The nature of data set [22]: Clearance in rat at 1 mg/kg, iv and 5 mg/kg, po. In kind it is ADME, organism-based. The settings on record: in vivo. Put shortly: as §4
A short description of data set [23]: Oral bioavailability in chimpanzee at 1 mg/kg. It counts as ADME, organism-based, Pan troglodytes. The settings on record: in vivo. An outline of the steps: as §1
A short description of data set [24]: Cmax in chimpanzee at 1 mg/kg, po. In kind it is ADME, organism-based, Pan troglodytes. Set-up: dose 1 mg/kg, route oral. The settings on record: in vivo. An outline of the steps: as §3
Data set [25] can be described thus: Half life in Beagle dog by discrete dosing. In kind it is ADME, organism-based, Canis lupus familiaris. The settings on record: in vivo.

In brackets after ≈: the same amount, converted by molar mass. Activity calls are given as the source filed them. No cut-off for these calls is given here.

What is called logP is a log measure of how a compound divides between an organic and an aqueous phase. A word on the solubility: it is how much of the substance goes into solution per volume. Take `COCC(COC)Nc1nc(C)nc2c(-c3ccc(Cl)cc3Cl)c(C)nn12`: the logP in data set [1] was determined as 4.97. For the same molecule, the outcome in data set [2] was Active. Further, in [3], the Activity worked out at 72%. The results for the solubility in data set [4], in [5] and in data set [6] were under 1 µg/mL, under 1 µg/mL and 230 µg/mL (≈ 561 µM), respectively.

In general, IC50 refers to the concentration that inhibits the measured activity by half. Molecule `CCN(C)c1nc(C)nc2c(-c3ccc(OC)nc3C)c(C)nn12` displayed an IC50 in data set [7] of 81.6 nM.

As usually defined, the AUC is the area under the concentration-time curve, a measure of exposure. The term Cmax denotes the maximum level reached in the sampled fluid or tissue. In turn, `CCCC(C)Nc1nc(C)nc2c(-c3ccc(OC)nc3C)c(C)nn12` (centres undefined) showed an AUC in data set [8] of 0.955 µM·h. For the same molecule, the IC50 in [7] was 3.5 nM. The same molecule yielded a Cmax in data set [9] of 156 nM. Moreover, the half-life in [10] is 708 min.

For the molecule `CCCCC(C)Nc1nc(C)nc2c(-c3ccc(OC)nc3C)c(C)nn12` (centres undefined), in [7], the IC50 came to 5.1 nM.

Turning to `CCCN(CCC)c1nc(C)nc2c(-c3c(C)cc(N(C)C)nc3C)c(C)nn12`, in data set [7], the IC50 is 14.9 nM.

For `CCN(CC)c1nc(C)nc2c(-c3ccc(OC)nc3C)c(C)nn12`, in data set [7], the IC50 amounted to 12 nM.

In data set [7], `CCCN(CCC)c1nc(C)nc2c(-c3ccc(OC)nc3C)c(C)nn12` had an IC50 of 5.7 nM.

For orientation: bioavailability means the share of a dose that reaches the circulation, judged against a reference dose that is usually intravenous. A word on the Tmax: it is the time from dosing to the highest level. In general, AUC(0-inf) refers to total exposure, with the tail of the curve extrapolated. With `COCCN(CCOC)c1nc(C)nc2c(-c3ccc(OC)cc3C)c(C)nn12.O=S(=O)(O)c1ccccc1`, the AUC in data set [8] was 1.66 µM·h. In addition, the half-life was 990 min in data set [11], 606 min in [10], 1210 min in [20] and 1620 min in data set [25]. For the same molecule, the bioavailability came to 51% in [12] and 5.2% in data set [23]. For the same molecule, the results for the Cmax in [9], in data set [19] and in [24] were 369 nM, 851 nM and 27 nM, respectively. Also, the Tmax in data set [13] was determined as 30 min. The logP in [1] worked out at 4.76. In addition, the solubility in data set [4] was under 1 µg/mL; in data set [6] it was 2500 µg/mL. In addition, the Vd in data set [14] was 9.52 L/kg; in data set [21], 14.6 L/kg. In addition, the AUC(0-inf) in [15] was 2.04 µM·h; in [16] it was 0.212 µM·h. The IC50 in data set [17] is 72.9 nM. Also, the clearance in [18] was 10.2 mL/min/kg; in [22] it was 20 mL/min/kg.

In data set [8], `CC[C@H](C)Nc1nc(C)nc2c(-c3ccc(OC)nc3C)c(C)nn12` yielded an AUC of 0.916 µM·h. The molecule further yielded an IC50 in data set [7] of 7 nM. In addition, in data set [9], the peak level (Cmax) was 168 nM. In [10], this molecule showed a half-life of 474 min.

As to `CCC[C@H](C)Nc1nc(C)nc2c(-c3ccc(OC)nc3C)c(C)nn12`, the IC50 in [7] came to 4.5 nM.

In data set [7], `CCC(CC)Nc1nc(C)nc2c(-c3c(C)cc(N(C)C)nc3C)c(C)nn12` gave an IC50 of 25.6 nM.

Molecule `COCCN(CCOC)c1nc(C)nc2c(-c3c(C)cc(N(C)C)nc3C)c(C)nn12` showed an IC50 in [7] of 133 nM.

`CCN(CC)c1nc(C)nc2c(-c3c(C)cc(N(C)C)nc3C)c(C)nn12` returned an IC50 in [7] of 58 nM.

For `CCN(CCOC)c1nc(C)nc2c(-c3ccc(OC)nc3C)c(C)nn12`, the IC50 in data set [7] was 6.6 nM.

Take `CCCCN(CC)c1nc(C)nc2c1c(C)cn2-c1c(C)cc(C)cc1C.Cl`: in data set [1], the lipophilicity (logP) is over 5. Besides, the solubility in data set [5] is under 1 µg/mL.

In the case of `CCCCN(CC)c1nc(C)nc2c(-c3c(C)cc(N(C)C)nc3C)c(C)nn12`, the IC50 in [7] came to 32.8 nM.

In [7], `CCCCN(CCC)c1nc(C)nc2c(-c3c(C)cc(N(C)C)nc3C)c(C)nn12` displayed an IC50 of 12.8 nM.
